Here are results for two compounds from ChEMBL document CHEMBL4052588, “Design of a Biased Potent Small Molecule Inhibitor of the Bromodomain and PHD Finger-Containing (BRPF) Proteins Suitable for Cellular and in Vivo Studies” (J Med Chem, 2017).

A short description of data set [1]: Growth inhibition of human SW403 cells after 72 hrs. It is filed as functional. Conditions: SW-403, 72 h.
A short description of data set [2]: Growth inhibition of human Panc 02.03 cells after 72 hrs. Conditions: Panc 02.03, 72 h. The data set is classed as functional.
The nature of data set [3]: Apparent permeability across apical side to basolateral side in human Caco2 cells at 10 uM after 2 hrs by LC-MS/MS analysis. To be noted: Caco-2. It is filed as ADME, cell-based.
In a further data set the test system is OCI-AML2. In words: Growth inhibition of human OCI-AML2 cells after 72 hrs. Conditions: OCI-AML2, 72 h. The data set is classed as functional.
The subject of the next data set is HepG2. Kind of data set: Growth inhibition of human HepG2 cells after 72 hrs. The data set is classed as functional. Conditions: HepG2, 72 h.
Data set [4] concerns the target T1, Bromodomain and PHD finger-containing protein 3 (Homo sapiens, UniProt Q9ULD4).
T1 sequence (Q9ULD4 whole entry): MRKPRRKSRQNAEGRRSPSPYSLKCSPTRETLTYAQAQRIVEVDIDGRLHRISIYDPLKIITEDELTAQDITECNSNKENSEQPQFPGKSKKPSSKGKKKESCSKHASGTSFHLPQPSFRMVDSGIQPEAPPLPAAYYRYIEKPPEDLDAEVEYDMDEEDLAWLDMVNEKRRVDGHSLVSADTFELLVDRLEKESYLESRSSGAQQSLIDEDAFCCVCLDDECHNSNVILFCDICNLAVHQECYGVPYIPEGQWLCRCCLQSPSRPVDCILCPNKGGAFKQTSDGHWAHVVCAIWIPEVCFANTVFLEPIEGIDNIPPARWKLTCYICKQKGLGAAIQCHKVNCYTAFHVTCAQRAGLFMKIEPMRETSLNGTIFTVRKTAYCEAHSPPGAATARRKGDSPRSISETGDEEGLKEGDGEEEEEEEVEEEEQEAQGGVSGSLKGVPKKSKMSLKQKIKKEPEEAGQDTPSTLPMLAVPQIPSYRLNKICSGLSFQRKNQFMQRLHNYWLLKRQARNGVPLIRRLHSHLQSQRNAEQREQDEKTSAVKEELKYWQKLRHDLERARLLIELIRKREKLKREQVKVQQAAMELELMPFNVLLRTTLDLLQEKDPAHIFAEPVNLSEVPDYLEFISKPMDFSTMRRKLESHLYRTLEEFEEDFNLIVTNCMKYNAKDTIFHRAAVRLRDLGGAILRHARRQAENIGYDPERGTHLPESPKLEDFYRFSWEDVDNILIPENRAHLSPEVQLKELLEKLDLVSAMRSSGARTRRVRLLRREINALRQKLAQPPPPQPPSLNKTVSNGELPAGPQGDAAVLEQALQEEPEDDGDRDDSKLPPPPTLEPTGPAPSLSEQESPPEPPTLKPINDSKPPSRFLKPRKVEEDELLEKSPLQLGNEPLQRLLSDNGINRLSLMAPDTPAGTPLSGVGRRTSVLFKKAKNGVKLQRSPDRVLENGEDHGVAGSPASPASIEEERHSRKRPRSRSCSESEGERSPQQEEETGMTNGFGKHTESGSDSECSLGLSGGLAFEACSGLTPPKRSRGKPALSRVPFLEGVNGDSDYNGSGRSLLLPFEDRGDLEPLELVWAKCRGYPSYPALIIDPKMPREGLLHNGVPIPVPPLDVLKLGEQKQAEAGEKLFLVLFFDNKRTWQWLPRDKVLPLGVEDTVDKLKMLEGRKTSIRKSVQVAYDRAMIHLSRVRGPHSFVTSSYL
In words: Inhibition of human His tagged BRPF3 incubated for 30 mins followed by addition of biotinylated peptide and further incubation for 30 mins measured by AlphaScreen assay. The method in brief: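 AlphaScreen biochemical readout of bromodomain inhibition, giving an IC50. Compound series were made by serial dilution of a 100 mM DMSO stock. […] Differences under 2-fold are treated as not significant.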

Data set [5] can be described thus: Fraction absorbed in CD-1 mouse at 3 mg/kg, po. The data set is classed as ADME, organism-based. To be noted: in vivo, read-out: Fabs. The method, boiled down:
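Female CD-1 mice (n = 3), single dosing: intravenous 1.0 mg/kg, or oral 3.0 mg/kg given as a suspension. Blood levels were followed over time to derive clearance, volume of distribution, elimination half-life, Cmax, Tmax, AUC0−∞, oral bioavailability and fraction absorbed.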

The test system of another data set is IM-9. Kind of data set: Growth inhibition of human IM9 cells after 72 hrs. The data set is classed as functional. To be noted: IM-9, 72 h.
Data set [6] addresses Bromodomain adjacent to zinc finger domain protein 2A (Homo sapiens, UniProt Q9UIF9). Kind of data set: Inhibition of human BAZ2A expressed in Escherichia coli BL21 after 1 hr by BROMOscan assay.

Some results are limits rather than exact numbers.

Bromodomain adjacent to zinc finger domain protein 2A, sequence (Q9UIF9 whole entry, the tested form may be a part): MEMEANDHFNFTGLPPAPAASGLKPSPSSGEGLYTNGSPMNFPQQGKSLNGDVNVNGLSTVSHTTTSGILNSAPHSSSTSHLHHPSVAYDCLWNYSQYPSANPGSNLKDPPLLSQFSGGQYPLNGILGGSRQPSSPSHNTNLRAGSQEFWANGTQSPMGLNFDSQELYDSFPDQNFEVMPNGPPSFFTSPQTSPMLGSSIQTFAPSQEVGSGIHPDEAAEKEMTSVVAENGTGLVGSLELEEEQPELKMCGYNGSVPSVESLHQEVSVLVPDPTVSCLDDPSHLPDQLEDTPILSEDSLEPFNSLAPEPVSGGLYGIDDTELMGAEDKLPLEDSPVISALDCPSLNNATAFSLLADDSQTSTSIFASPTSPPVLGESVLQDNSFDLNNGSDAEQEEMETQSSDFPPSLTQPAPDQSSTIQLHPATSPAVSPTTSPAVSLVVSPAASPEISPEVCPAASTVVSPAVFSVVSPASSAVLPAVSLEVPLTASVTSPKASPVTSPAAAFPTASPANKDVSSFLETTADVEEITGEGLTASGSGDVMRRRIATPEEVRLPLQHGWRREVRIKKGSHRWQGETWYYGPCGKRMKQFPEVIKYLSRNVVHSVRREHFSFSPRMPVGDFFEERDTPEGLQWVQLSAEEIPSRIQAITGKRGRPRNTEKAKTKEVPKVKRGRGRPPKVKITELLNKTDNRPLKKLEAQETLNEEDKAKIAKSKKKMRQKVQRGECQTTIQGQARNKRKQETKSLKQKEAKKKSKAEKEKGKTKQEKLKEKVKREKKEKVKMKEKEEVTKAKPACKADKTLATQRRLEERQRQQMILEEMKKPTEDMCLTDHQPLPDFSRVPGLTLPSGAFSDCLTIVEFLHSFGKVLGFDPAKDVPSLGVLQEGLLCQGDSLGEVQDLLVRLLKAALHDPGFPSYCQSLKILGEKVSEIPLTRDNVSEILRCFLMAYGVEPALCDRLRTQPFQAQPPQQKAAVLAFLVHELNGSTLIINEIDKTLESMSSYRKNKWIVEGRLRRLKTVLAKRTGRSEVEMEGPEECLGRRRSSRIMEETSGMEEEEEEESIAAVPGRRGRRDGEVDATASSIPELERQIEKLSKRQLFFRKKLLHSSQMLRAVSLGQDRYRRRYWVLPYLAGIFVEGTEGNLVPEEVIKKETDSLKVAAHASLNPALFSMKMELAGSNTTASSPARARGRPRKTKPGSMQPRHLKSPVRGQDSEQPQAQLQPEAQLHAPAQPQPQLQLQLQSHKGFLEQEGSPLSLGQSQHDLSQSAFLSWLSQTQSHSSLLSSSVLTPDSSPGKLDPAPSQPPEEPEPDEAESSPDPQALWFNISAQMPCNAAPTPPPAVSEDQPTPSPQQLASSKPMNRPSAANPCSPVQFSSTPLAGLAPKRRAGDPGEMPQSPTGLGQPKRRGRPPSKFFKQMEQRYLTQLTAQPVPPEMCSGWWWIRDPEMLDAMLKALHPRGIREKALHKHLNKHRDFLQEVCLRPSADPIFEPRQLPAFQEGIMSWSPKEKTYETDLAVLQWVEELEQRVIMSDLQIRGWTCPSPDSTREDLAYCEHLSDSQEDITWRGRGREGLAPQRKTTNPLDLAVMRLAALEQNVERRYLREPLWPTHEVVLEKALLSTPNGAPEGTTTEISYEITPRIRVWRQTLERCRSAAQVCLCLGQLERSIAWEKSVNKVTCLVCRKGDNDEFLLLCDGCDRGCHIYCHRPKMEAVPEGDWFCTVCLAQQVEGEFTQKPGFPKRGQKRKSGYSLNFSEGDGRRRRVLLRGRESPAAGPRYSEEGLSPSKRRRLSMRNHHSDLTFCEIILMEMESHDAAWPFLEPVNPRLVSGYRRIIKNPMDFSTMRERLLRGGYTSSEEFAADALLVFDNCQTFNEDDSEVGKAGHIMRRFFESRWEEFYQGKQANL

On to `Cc1cc2cc(NS(=O)(=O)c3ccc(C#N)cc3)ccc2n(C)c1=O`, for which the GI50 in [1] is 1 to 10 µM; in data set [2], 1 to 10 µM; in the data set on OCI-AML2, 1.3 µM; in the data set on HepG2, 1 to 10 µM; in the data set on IM-9, 1 to 10 µM. The apical-to-basolateral permeability (Papp A→B) at 2 h, 10 µM in data set [3] is 10 ×10⁻⁶ cm/s. For the same compound, the IC50 in [4] was found to be 2 µM. Moreover, the Fa in data set [5] is 51%.
In turn, `CCc1cc2cc(NS(=O)(=O)c3ccc(C#N)cc3)ccc2n(CC)c1=O` displayed an IC50 in data set [6] of over 100 µM.
